In paper PMC6220817 (Chemistry (Weinheim an Der Bergstrasse, Germany), 2018):
Ends that are not written are not given here. TMR‑5‑maleimide = tetramethylrhodamine-5-maleimide

Experiments:
tubulin [1] = target: tubulin (Sus scrofa, UniProt P02550+P02554); experiment: Turbidity measurement of tubulin polymerization; assay type: biochemical, porcine; settings: 10 μM compound, 4 μM tubulin, 1 mM GTP; for Stability of treated microtubules on cooling (turbidity): cooled to 4 °C for 15 min; for Turbidity (optical density at 350 nm) / tubulin polymerization: BRB80, 37 °C, 60 min
How it was run: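 Porcine brain tubulin (4 μM) with 1 mM GTP in BRB80 (80 mM PIPES pH 6.9, 1 mM MgCl2, 1 mM EGTA) at 37 °C. Test compound or taxol at 10 μM, or none. OD350 read by UV/Vis every 1 min for 60 min. Samples then held at 4 °C for 15 min and read again.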

tubulin [2] = settings: Reported value for the binding to tubulin; cited from earlier work
[3] = target: tubulin (α‐ and β‐tubulin dimer) (porcine (purified from porcine brain)) (UniProt P02550); experiment: equilibrium dialysis
Chain of tubulin (α‐ and β‐tubulin dimer) (porcine (purified from porcine brain)) (P02550 whole entry, chain 1 of 2): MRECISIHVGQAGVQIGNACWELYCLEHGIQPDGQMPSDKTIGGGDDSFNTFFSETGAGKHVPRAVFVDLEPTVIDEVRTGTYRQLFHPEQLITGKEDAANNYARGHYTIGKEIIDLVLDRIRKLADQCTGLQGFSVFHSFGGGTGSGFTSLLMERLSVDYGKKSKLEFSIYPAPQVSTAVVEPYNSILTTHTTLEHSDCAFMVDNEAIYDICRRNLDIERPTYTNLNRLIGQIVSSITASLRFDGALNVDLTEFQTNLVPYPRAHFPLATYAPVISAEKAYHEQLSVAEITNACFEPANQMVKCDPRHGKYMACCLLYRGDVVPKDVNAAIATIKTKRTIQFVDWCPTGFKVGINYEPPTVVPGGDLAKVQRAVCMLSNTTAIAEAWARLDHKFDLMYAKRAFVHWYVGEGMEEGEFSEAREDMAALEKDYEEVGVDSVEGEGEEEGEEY
Chain of tubulin (α‐ and β‐tubulin dimer) (porcine (purified from porcine brain)) (P02554 whole entry, chain 2 of 2, further chain): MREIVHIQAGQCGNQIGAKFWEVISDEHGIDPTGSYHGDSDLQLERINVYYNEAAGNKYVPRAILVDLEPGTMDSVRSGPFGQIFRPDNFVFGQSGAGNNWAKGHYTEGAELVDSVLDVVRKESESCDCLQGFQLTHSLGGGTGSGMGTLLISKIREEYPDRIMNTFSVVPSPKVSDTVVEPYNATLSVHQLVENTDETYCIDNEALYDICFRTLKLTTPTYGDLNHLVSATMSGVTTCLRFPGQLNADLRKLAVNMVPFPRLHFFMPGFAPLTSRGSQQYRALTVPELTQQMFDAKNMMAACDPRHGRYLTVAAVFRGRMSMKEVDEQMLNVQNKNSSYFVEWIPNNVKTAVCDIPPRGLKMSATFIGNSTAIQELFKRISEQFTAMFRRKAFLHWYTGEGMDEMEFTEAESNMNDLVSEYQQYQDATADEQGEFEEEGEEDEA

Chain of tubulin (Sus scrofa, UniProt P02550+P02554) (P02554 whole entry): as the sequence (P02554 whole entry, chain 2 of 2, further chain) above
Chain of tubulin (Sus scrofa, UniProt P02550+P02554) (P02550 whole entry): as the sequence (P02550 whole entry, chain 1 of 2) above

## CC(=O)O[C@H]1C(=O)[C@@]2(C)[C@H]([C@H](OC(=O)c3ccccc3)[C@]3(O)C[C@H](OC(=O)[C@H](O)[C@@H](NC(=O)c4ccccc4)c4ccccc4)C(C)=C1C3(C)C)[C@]1(OC(C)=O)CO[C@@H]1C[C@@H]2O [taxol, reference compound]
Tubulin [1]
  Stability of treated microtubules on cooling (turbidity): remained stable

## H‐Cys(Trt)‐Gly‐Gly‐Gly‐Lys(Boc)‐His(Trt)‐Gln(Trt)‐Pro‐Gly‐Gly‐Gly‐Lys(Boc)‐Val‐Gln(Trt)‐Ile‐Ile‐Asn(Trt)‐Lys(Boc)‐Lys(Boc)‐Leu‐Asp(OtBu)‐Leu‐Alko‐PEG resin [1N]
Tubulin [1]
  Turbidity (optical density at 350 nm) / tubulin polymerization: less effective

## H-KKHVPGGGSVQIVYKPVDLGGGC-OH [2C]
Tubulin [1]
  Turbidity (optical density at 350 nm) / tubulin polymerization: less effective

## H-KHQPGGGKVQIINKKLDLGGGC-OH [1C]
Tubulin [1]
  Turbidity (optical density at 350 nm) / tubulin polymerization: less effective

## CC(=O)O[C@H]1C(=O)[C@@]2(C)[C@H]([C@H](OC(=O)c3ccccc3)[C@]3(O)C[C@H](OC(=O)[C@H](O)[C@@H](NC(=O)c4cccc(N(C)C)c4)c4ccccc4)C(C)=C1C3(C)C)[C@]1(OC(C)=O)CO[C@@H]1C[C@@H]2O [Taxol derivative, N‐debenzoyl‐N‐[3‐(dimethylamino)benzoyl]taxol]
Tubulin [2]
  Kd: 49 µM

## H-CGGGKKHVPGGGSVQIVYKPVDL-OH [2N]
Tubulin [1]
  Turbidity (optical density at 350 nm) / tubulin polymerization: increases the turbidity
  Stability of treated microtubules on cooling (turbidity): completely depolymerized

## KHQPGGGKVQIINKKLDLGGGC(TMR‑5‑maleimide) [1C‐TMR]
[3]
  Kd: 16.7 µM

## C(TMR‑5‑maleimide)GGGKHQPGGGKVQIINKKLDL [1N‐TMR]
[3]
  Kd: 3.4 µM
